Screening data deposited in PubChem BioAssay by several laboratories.
Tb hexokinase = T. brucei hexokinase 1 inhibition; AID 1430; inhibition, % at 10 µM; 220,000 tested, 0.11% active; recombinant TbHK1, G6PDH-coupled NADH A340;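 active = inhibition of 50% or more in the single-dose primary screen; inactive = inhibition below 50%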
S1P4 agonist = activates the human S1P4 receptor; O95977; S1P4-expressing cell line, agonist reporter assay; activation, % at 4.98 µM; 220,000 tested, 0.35% active; in the data active = activation above about 11%
S1P4 antagonist = blocks the human S1P4 receptor; O95977; S1P4-expressing cells, antagonist mode, reporter read-out; inhibition, % at 4.98 µM; 220,000 tested, 0.26% active; AID 1510; in the data active = inhibition above about 29%
Dynein transport = dynein cargo transport inhibition; z-score, hits read low; 3617.4 mouse cells, GR-EGFP nuclear translocation imaging; test concentration mostly 20 µM; stimulated with dexamethasone, 1 µM; hits give low values; AID 1381; 220,000 tested, 0.47% active;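 active = plate z-score of nuclear minus cytoplasmic receptor signal below a set negative limit, without overly bright fluorescence or cell loss, cut at about -3.5 in these data, passing the limit was not always enough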;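 also: z-score of nuclear minus cytoplasmic ring GR-EGFP intensity difference per well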
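medium = tetracycline-free induction medium containing charcoal-stripped FBS | probe or stimulus = dexamethasone, 1.0 µM final | timing = 48 h induction, then 1 h compound, then 30 min agonist, 37 °C | detection = automated 10x imaging of fixed Hoechst-stained cells | read-out basis = nuclear versus cytoplasmic GR-EGFP signal, averaged per well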
Biofilm kill mix = mixtures killing C. albicans biofilm. inhibition, % at 7.6 µM. 120,000 tested, 0.02% active. C. albicans biofilm persisters + clotrimazole, fluorescence viability; primary screen in compound mixtures of four per well. AID 1242;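 active = inhibition above 30.3% in the primary screen of four-compound pools, then above 30% when the compound was retested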;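 also: compounds exposed to preformed 24 h biofilms for 48 h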
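Incubation: 24 h biofilm formation, then 48 h compound exposure, 37 °C | Material: C. albicans biofilms | Buffer or medium: RPMI/MOPS medium, pH 7.0 | Measured by: 2-h Alamar Blue fluorescence, 535/590 nm excitation/emission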
S1P3 antagonist = blocks the human S1P3 receptor; CHO S1P3 NFAT-BLA reporter, FRET fluorescence, antagonist mode; inhibition, % at 4.98 µM; 170,000 tested, 0.27% active; AID 485;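 active = inhibition above the plate cutoff, the mean inhibition of test wells on that plate plus 3 SD, cut at about 28% in these data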;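 also: cells challenged with S1P at its EC80 of 0.8 µM; blue over green emission ratio from cleaved BLA substrate after 4 h stimulation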
Target sequence (Q99500 whole entry, looked up): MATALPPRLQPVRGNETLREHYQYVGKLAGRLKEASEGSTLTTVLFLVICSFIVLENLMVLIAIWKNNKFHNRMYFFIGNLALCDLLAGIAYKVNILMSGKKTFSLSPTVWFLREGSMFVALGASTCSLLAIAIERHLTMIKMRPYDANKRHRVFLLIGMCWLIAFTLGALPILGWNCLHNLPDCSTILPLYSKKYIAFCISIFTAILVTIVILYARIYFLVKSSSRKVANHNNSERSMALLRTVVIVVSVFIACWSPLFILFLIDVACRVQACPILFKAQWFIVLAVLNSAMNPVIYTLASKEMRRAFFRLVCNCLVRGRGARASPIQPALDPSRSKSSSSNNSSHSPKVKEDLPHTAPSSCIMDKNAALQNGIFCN
S1P4 antag conf = human S1P4 antagonism, confirmation. inhibition, % at 4.98 µM. shares compounds with S1P4 antagonist. AID 1524. 520 tested, 71% active. S1P4-expressing cell line, antagonist mode, reporter read-out; in the data active = inhibition above about 30%
S1P1 antagonist = human S1P1 antagonism as S1P4 antagonist counter-screen. inhibition, % at 4.98 µM. 520 tested, 37% active. cell-based S1P1 antagonist counterscreen, inhibition. shares compounds with S1P4 antagonist; in the data active = inhibition above about 40%;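 also: receptor stimulated with S1P near its EC80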
Target sequence (P21453 whole entry, looked up): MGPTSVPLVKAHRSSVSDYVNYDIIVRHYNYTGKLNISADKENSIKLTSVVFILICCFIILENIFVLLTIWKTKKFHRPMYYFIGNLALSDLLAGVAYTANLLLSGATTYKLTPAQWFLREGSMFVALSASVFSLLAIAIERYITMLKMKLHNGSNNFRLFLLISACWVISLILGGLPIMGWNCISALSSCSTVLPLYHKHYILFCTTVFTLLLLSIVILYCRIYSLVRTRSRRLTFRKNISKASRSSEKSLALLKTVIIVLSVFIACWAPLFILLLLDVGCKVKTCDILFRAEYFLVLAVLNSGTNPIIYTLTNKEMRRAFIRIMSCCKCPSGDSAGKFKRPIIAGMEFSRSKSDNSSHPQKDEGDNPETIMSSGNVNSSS
Large screens that a line does not name were inactive (follow-up assays come after a bar, where shown). This is a sample that favours compounds with a hit; in the whole collection about 1.3% have one here.

OC(CNCCc1ccccc1)COc1ccc(OCC(O)CNCCc2ccccc2)cc1 (stereo not given)	S1P4 antagonist 32.4 | S1P4 antag conf 55.2 | S1P1 antagonist inactive
COc1cc(C(=O)NNC(=S)Nc2ccc(S(N)(=O)=O)cc2)cc(OC)c1OC	none
COC(=O)c1ccc(NC(=O)COc2ccc([N+](=O)[O-])cc2)cc1	none
N#CCCN1CCCc2cc(N=Nc3ccc(C(F)(F)F)cc3)ccc21	S1P4 antagonist 31.3 | S1P4 antag conf 84.6 | S1P1 antagonist inactive
COc1cc(-c2nc3n(n2)C(c2ccncc2)C(C(N)=O)=C(C)N3)cc(OC)c1OC (stereo not given)	S1P4 antagonist 65.9 (no result: Biofilm kill mix) | S1P4 antag conf inactive | S1P1 antagonist inactive
N#Cc1ccc(/C=C/C(=O)c2ccccc2)cc1	S1P4 antagonist 86 | S1P4 antag conf 90 | S1P1 antagonist inactive
CC1CCN(C(=O)c2ccc3c(c2NCCO)C(=O)c2ccccc2C3=O)CC1	none (no result: Biofilm kill mix, S1P3 antagonist)
O=Cc1ccc(-c2cc(Cl)ccc2Cl)[nH]1	none
CCCCOc1ccccc1C(=O)NCCCC(=O)O	S1P4 antagonist 35 (no result: Biofilm kill mix, S1P3 antagonist) | S1P4 antag conf inactive | S1P1 antagonist inactive
CCCCC1=NN(C(=O)c2cccnc2)C(O)(C(F)(F)F)C1 (stereo not given)	none
COC(=O)c1cn(C(=O)/C=C/c2ccc(OC)c(OC)c2)c2ccccc12	none
C/C(=N/NC(=O)CN1CCN(Cc2ccccc2Cl)CC1)c1cccs1	none
CCCCNC(=O)CN1C(=O)c2cccc(N)c2C1=O	S1P4 antagonist 38.8 | S1P4 antag conf inactive | S1P1 antagonist inactive
CCOC(=O)/C(C#N)=C\c1cn(C)c2ccccc12	none
CCOc1ccc(C(C)=O)cc1N1C(=O)C2C3C=CC(O3)C2C1=O (stereo not given)	S1P4 antagonist 53 (no result: Biofilm kill mix) | S1P4 antag conf inactive | S1P1 antagonist inactive
COc1ccc(/C=C2\NC(=O)C(C=NCc3ccccc3)=C2O)cc1	none
CCOC(=O)CCS(=O)(=O)c1nc(-c2ccccc2)cc(C(F)(F)F)n1	S1P4 antagonist 84.3 (no result: Biofilm kill mix) | S1P4 antag conf 114.0 | S1P1 antagonist 51.7
Cc1ccc(NCCC(=O)c2cccs2)cc1	none
C=CCn1c(C)cc(C(=O)CN2NS(=O)(=O)c3ccccc3C2=O)c1C	none
Cc1cc(C)n2nc(C(=O)OCC(=O)c3c[nH]c4ccccc34)nc2n1	none
Cc1ccc(C(=O)NC2CCCCNC2=O)cc1 (stereo not given)	none
O=C(NC(Cc1ccccc1)C(=O)Oc1ccc2c(C(F)(F)F)cc(=O)oc2c1)OCc1ccccc1 (stereo not given)	S1P4 antagonist 29.7 | S1P4 antag conf 47.2 | S1P1 antagonist inactive
CN(C)c1ccc(C(=O)c2ccc(N(C)C)c3ccccc23)cc1	S1P4 antagonist 34 (no result: S1P3 antagonist) | S1P4 antag conf 50 | S1P1 antagonist 60
O=C(O)C1CCC(Cn2c(SCc3cc(=O)n4ccccc4n3)nc3ccsc3c2=O)CC1 (stereo not given)	none
O=C(/C=C/c1ccc(Br)cc1)c1ccc(NC(=O)c2ccco2)cc1	none
CCOc1ccccc1NC(=O)c1cc(SC)ccc1Cl	none
CCOC(=O)C1=C(C)N=C2SC(C(=O)OC)=CC(=O)N2C1c1ccc(OC)cc1 (stereo not given)	S1P4 antagonist 46 | S1P4 antag conf inactive | S1P1 antagonist inactive
Cc1ccc(-c2nnc(CCC(=O)NCc3csc(C)n3)o2)s1	none
O=C(Nc1ccc(Cl)cc1)c1cccnc1N1CCCCC1	S1P4 antagonist 95 (no result: Biofilm kill mix, S1P3 antagonist) | S1P4 antag conf inactive | S1P1 antagonist inactive
CC(=O)n1cc(N(C(=O)CCl)c2ccc(Cl)cc2)c2ccccc21	S1P4 antagonist 60 | S1P4 antag conf 115 | S1P1 antagonist 41
O=C(NCc1ccco1)c1ccc2c(c1)CCO2	S1P4 antagonist 30.2 | S1P4 antag conf inactive | S1P1 antagonist inactive
C/C(CC(C)(C)C1CCCCC1)=N\NC(N)=S	S1P4 antagonist 48 (no result: Biofilm kill mix, S1P3 antagonist) | S1P4 antag conf 67 | S1P1 antagonist inactive
CC1CC(C)(C)NC(=S)N1CCC(=O)N1CCc2ccccc2C1 (stereo not given)	none
CC(C)NC(=O)CSCc1c(F)cccc1Cl	S1P4 antagonist 57 (no result: S1P3 antagonist) | S1P4 antag conf inactive | S1P1 antagonist inactive
CCn1cnc2scc(-c3ccccc3)c2c1=O	none (no result: Biofilm kill mix)
CCOC(=O)CS(=O)(=O)c1nc(-c2ccccc2)cc(C(F)(F)F)n1	S1P4 antagonist 98.1 | S1P4 antag conf 115.5 | S1P1 antagonist inactive
CSc1nnc(C)c(/C=C/NOCc2ccc(Cl)cc2)n1	none
Cc1ccc(S(=O)(=O)CCN2C=CC(C(F)(F)F)=NCC2)cc1	S1P4 antagonist 33 | S1P4 antag conf inactive | S1P1 antagonist inactive
Cc1ccc([N+](=O)[O-])c(OCCN2CCC(Cc3ccccc3)CC2)c1	none
CC1CCCCC1NC(=O)CN1C(=O)c2cccc(N)c2C1=O (stereo not given)	S1P4 antagonist 31.5 | S1P4 antag conf 30.1 | S1P1 antagonist inactive
O=C(Nc1cccc(S(=O)(=O)N2CCCCC2)c1)c1ccc([N+](=O)[O-])o1	S1P4 antagonist 53.8 | S1P4 antag conf 95.2 | S1P1 antagonist inactive
Nc1ccccc1-c1nc2ccccc2s1	none
CCNC1=C(Cl)C(=O)c2ccccc2C1=O	none (no result: Biofilm kill mix, S1P3 antagonist)
CCN(CC)CCNC(=O)c1ccc2c(c1NCCO)C(=O)c1ccccc1C2=O	S1P4 antagonist 81 | S1P4 antag conf inactive | S1P1 antagonist inactive
COc1cc(CNCCO)cc(Cl)c1OCc1ccc(Cl)cc1Cl	S1P4 antagonist 31 | S1P4 antag conf 51 | S1P1 antagonist 64
Cc1ccc(C)n1-c1ccc(C(=O)N2CCC(C(N)=O)CC2)cc1	S1P4 antagonist 44 | S1P4 antag conf inactive | S1P1 antagonist inactive
COc1ccc(C(=O)c2c(C(F)(F)F)oc3c2C(=O)c2ccccc2C3=O)cc1OC	S1P4 antagonist 33 (no result: Biofilm kill mix, S1P3 antagonist) | S1P4 antag conf 71 | S1P1 antagonist 57
O=C(/C=C/c1ccccc1O)c1ccc(Cl)cc1	S1P4 antagonist 45.6 | S1P4 antag conf 59.4 | S1P1 antagonist inactive
N#Cc1cc([N+](=O)[O-])ccc1NC(=O)COC(=O)CC1CCCC1	none
O=C(Nc1ccccc1)c1sc(N2CCOCC2)nc1-c1ccccc1	none
Cc1cccc2cc(C#N)c(N3CCC(O)CC3)nc12	none
COc1ccc(S(=O)(=O)N2CCN(S(=O)(=O)c3ccc(C(F)(F)F)cc3)CC2)cc1C	none (no result: Biofilm kill mix)
